Results on nine molecules are retold here after ChEMBL document CHEMBL3525925, “In vitro studies on the oxidative metabolism of 20(s)-ginsenoside Rh2 in human, monkey, dog, rat, and mouse liver microsomes, and human liver s9” (Drug Metab Dispos, 2012).

Series [1] concerns Liver. Briefly: Drug level in human liver S9 fraction treated with 10 uM 20(S)-ginsenoside Rh2 for 60 mins by MS2 spectra. Format: ADME, subcellular. To be noted: s9, 1 h. The method in brief:
(§1)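 Rh2 at 10 μM final (from methanol stock; 0.1% v/v methanol final) in 100 mM potassium phosphate pH 7.4 with 2 mM NADPH, open-to-air tubes at 37°C. 3 min preincubation, then started with liver microsomes or S9 at 1 mg/ml protein. Incubated 60 min, stopped with equal volume ice-cold acetonitrile. Controls lacked NADPH; duplicates. Metabolites detected by LC/ion-trap MSn.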

Series [2] concerns Liver microsome. Briefly: Retention time in human liver microsomes treated with 10 uM 20(S)-ginsenoside Rh2 by MS2 spectra. Format: ADME. In short, it runs like this:
(§2)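 Samples: incubation mixed with equal volume methanol, centrifuged at 14,000g for 5 min, dried under nitrogen at 40°C, reconstituted. Separated on Eclipse XDB-C18 (4.6 × 150 mm, 5 μm) at 0.5 ml/min. Gradient: 0.1% formic acid in methanol against 0.1% formic acid in 5 mM ammonium acetate, 70% to 100% organic over 17 min. Ion-trap MSn detection.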
(In general: Liver microsomes are vesicles of endoplasmic reticulum, rich in cytochrome P450 enzymes.)

In series [3] the test system is Liver. Put plainly: Retention time in human liver S9 fraction treated with 10 uM 20(S)-ginsenoside Rh2 by MS2 spectra. The format is ADME, subcellular. In short, it runs like this: as §2
The target in the next series is Cytochrome P450 3A5 (Homo sapiens, UniProt P20815). Briefly: Drug level in human recombinant CYP3A5 treated with 10 uM 20(S)-ginsenoside Rh2 for 60 mins by MS2 spectra. The format is ADME. To be noted: recombinant enzyme, 1 h. In short, it runs like this:
(§3)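 Recombinant human P450 (50 nM) with 10 μM Rh2 under the microsomal conditions: 100 mM potassium phosphate pH 7.4, 2 mM NADPH, 37°C for 60 min. Stopped with equal volume ice-cold acetonitrile. Run in duplicate; products analysed by LC/ion-trap MSn.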

For series [4], the system named is Liver microsome. Briefly: Drug level in Sprague-Dawley rat liver microsomes treated with 10 uM 20(S)-ginsenoside Rh2 for 60 mins by MS2 spectra. The format is ADME. To be noted: 1 h. In short, it runs like this: as §1
The test system of series [5] is Liver microsome. Briefly: Drug level in beagle dog liver microsomes treated with 10 uM 20(S)-ginsenoside Rh2 for 60 mins by MS2 spectra. The format is ADME, Canis lupus familiaris. To be noted: 1 h. In short, it runs like this:
as §1

Series [6] in a line: Drug level in cynomolgus monkey liver microsomes treated with 10 uM 20(S)-ginsenoside Rh2 for 60 mins by MS2 spectra. The format is ADME, Macaca fascicularis. To be noted: 1 h. In short, it runs like this:
as §1

In series [7] the test system is Liver microsome. Briefly: Drug level in human liver microsomes treated with 10 uM 20(S)-ginsenoside Rh2 for 60 mins by MS2 spectra. The format is ADME. To be noted: 1 h. The method in brief: as §1
The test system of series [8] is Liver. Put plainly: Drug level in CD-1 mouse liver microsomes treated with 10 uM 20(S)-ginsenoside Rh2 for 60 mins by MS2 spectra. To be noted: 1 h. The format is ADME. The method in brief:
as §1

For the next series, the target named is Cytochrome P450 3A4 (Homo sapiens, UniProt P08684). Briefly: Drug level in human recombinant CYP3A4 treated with 10 uM 20(S)-ginsenoside Rh2 for 60 mins by MS2 spectra. Format: ADME. To be noted: recombinant enzyme, 1 h. In short, it runs like this:
as §3

Cytochrome P450 3A4, sequence (P08684 whole entry): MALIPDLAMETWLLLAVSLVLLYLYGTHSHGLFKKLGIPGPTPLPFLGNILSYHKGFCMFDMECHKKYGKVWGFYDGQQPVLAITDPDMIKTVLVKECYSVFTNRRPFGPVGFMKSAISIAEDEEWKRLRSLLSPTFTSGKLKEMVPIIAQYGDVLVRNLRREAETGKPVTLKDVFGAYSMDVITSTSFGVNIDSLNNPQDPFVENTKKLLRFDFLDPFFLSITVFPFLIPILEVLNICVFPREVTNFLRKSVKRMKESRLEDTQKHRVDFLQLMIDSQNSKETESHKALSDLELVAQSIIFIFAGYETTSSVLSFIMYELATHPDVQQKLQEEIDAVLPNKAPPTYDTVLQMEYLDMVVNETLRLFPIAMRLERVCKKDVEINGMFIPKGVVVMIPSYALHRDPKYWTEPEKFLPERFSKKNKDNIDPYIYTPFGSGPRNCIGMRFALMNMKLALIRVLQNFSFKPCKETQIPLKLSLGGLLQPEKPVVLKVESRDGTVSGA
Cytochrome P450 3A5, sequence (P20815 whole entry): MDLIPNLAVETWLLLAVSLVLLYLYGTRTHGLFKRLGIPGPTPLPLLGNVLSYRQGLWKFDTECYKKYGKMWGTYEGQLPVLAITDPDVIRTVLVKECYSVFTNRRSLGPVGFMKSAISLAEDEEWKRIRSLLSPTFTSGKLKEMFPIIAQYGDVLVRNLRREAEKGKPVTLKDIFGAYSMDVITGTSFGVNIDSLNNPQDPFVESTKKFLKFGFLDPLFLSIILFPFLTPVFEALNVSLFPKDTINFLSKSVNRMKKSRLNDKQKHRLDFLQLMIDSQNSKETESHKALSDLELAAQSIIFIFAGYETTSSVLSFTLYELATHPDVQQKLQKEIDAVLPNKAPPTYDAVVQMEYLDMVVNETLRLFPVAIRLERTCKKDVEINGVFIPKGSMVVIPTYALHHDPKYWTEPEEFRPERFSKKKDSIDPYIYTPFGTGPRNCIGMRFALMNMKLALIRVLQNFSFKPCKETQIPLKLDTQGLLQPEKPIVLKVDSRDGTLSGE

Take `C/C(=C/CC[C@](C)(O)[C@H]1CC[C@]2(C)[C@@H]1[C@H](O)C[C@@H]1[C@@]3(C)CC[C@H](O[C@@H]4O[C@H](CO)[C@@H](O)[C@H](O)[C@H]4O)C(C)(C)[C@@H]3CC[C@]12C)C(=O)O`: the Drug metabolism result is given as “metabolite_detected” in the series on Liver [1]; “metabolite_not_detected” on Cytochrome P450 3A5; “metabolite_detected” in the series with Liver microsome [4]; “metabolite_not_detected” in the series with Liver microsome [5]; “metabolite_detected” in [6]; “metabolite_detected” in the series on Liver microsome [7]. For the same molecule, the Drug metabolism entry in the series with Liver [8] and on Cytochrome P450 3A4 was “metabolite_detected” each time. Also, the Retention_time with Liver microsome [2] and in the series with Liver [3] was 13.2 min throughout.
`CC(O)(CO)[C@H]1CC[C@@](C)([C@H]2CC[C@]3(C)[C@@H]2[C@H](O)C[C@@H]2[C@@]4(C)CC[C@H](O[C@@H]5O[C@H](CO)[C@@H](O)[C@H](O)[C@H]5O)C(C)(C)[C@@H]4CC[C@]23C)O1` (stereo not given in full): the Drug metabolism entry in the series with Liver [1] is given as “metabolite_detected”; at Cytochrome P450 3A5, “metabolite_not_detected”; in the series on Liver microsome [4] it was “metabolite_detected”; in the series with Liver microsome [5], “metabolite_not_detected”; in [6], “metabolite_detected”; in the series on Liver microsome [7], “metabolite_detected”. Besides, the Drug metabolism entry with Liver [8] and on Cytochrome P450 3A4 was “metabolite_detected” in each case. Also, the Retention_time in the series with Liver microsome [2] and in the series with Liver [3] was 16.7 min throughout.
`CC(C)(O)[C@H]1CC[C@@](C)([C@H]2CC[C@]3(C)[C@@H]2[C@H](O)C[C@@H]2[C@@]4(C)CC[C@H](O[C@@H]5O[C@H](CO)[C@@H](O)[C@H](O)[C@H]5O)C(C)(C)[C@@H]4CC[C@]23C)O1`: the Drug metabolism entry in the series with Liver [1] is reported as “metabolite_detected”; at Cytochrome P450 3A5, “metabolite_not_detected”; in the series with Liver microsome [4] it was “metabolite_detected”; in the series on Liver microsome [5], “metabolite_detected”; in series [6], “metabolite_detected”; with Liver microsome [7], “metabolite_detected”. The Drug metabolism entry in the series with Liver [8] and on Cytochrome P450 3A4 was “metabolite_detected” in each case. The Retention_time in the series on Liver microsome [2] and with Liver [3] was 20.2 min in each case.
In the case of `C/C(=C/CC[C@](C)(O)[C@H]1CC[C@]2(C)[C@@H]1[C@H](O)C[C@@H]1[C@@]3(C)CC[C@H](O[C@@H]4O[C@H](CO)[C@@H](O)[C@H](O)[C@H]4O)C(C)(C)[C@@H]3CC[C@]12C)CO`, the Drug metabolism result (in the series on Liver [1]; on Cytochrome P450 3A5; in the series on Liver microsome [4]; in the series on Liver microsome [5]; in series [6]; in the series on Liver microsome [7]) was “metabolite_detected” in each case. In addition, the Drug metabolism result with Liver [8] and at Cytochrome P450 3A4 was “metabolite_detected” each time. Further, the Retention_time in the series with Liver microsome [2] and in the series on Liver [3] was 18.3 min throughout.
For `CC(O)(CO)[C@@H]1CC[C@@](C)([C@H]2CC[C@]3(C)[C@@H]2[C@H](O)C[C@@H]2[C@@]4(C)CC[C@H](O[C@@H]5O[C@H](CO)[C@@H](O)[C@H](O)[C@H]5O)C(C)(C)[C@@H]4CC[C@]23C)O1` (stereo not given in full), the Drug metabolism entry was “metabolite_detected” in the series with Liver [1]; “metabolite_not_detected” on Cytochrome P450 3A5; “metabolite_detected” with Liver microsome [4]; “metabolite_not_detected” with Liver microsome [5]; “metabolite_detected” in [6]; “metabolite_detected” with Liver microsome [7]. Moreover, the Drug metabolism entry in the series on Liver [8] and on Cytochrome P450 3A4 was “metabolite_detected” in each case. In addition, the Retention_time in the series on Liver microsome [2] and in the series on Liver [3] was 16.2 min in each case.
Take `CC(C)(O)[C@@H]1CC[C@@](C)([C@H]2CC[C@]3(C)[C@@H]2[C@H](O)C[C@@H]2[C@@]4(C)CC[C@H](O[C@@H]5O[C@H](CO)[C@@H](O)[C@H](O)[C@H]5O)C(C)(C)[C@@H]4CC[C@]23C)O1`: the Drug metabolism entry (in the series with Liver [1]; at Cytochrome P450 3A5; in the series with Liver microsome [4]; with Liver microsome [5]; in series [6]; with Liver microsome [7]) was “metabolite_detected” each time. The Drug metabolism result in the series on Liver [8] and at Cytochrome P450 3A4 was “metabolite_detected” each time. For the same molecule, the Retention_time with Liver microsome [2] and in the series with Liver [3] was 18.9 min throughout.
With `CC1(C)[C@@H](O[C@@H]2O[C@H](CO)[C@@H](O)[C@H](O)[C@H]2O)CC[C@]2(C)[C@H]3C[C@@H](O)[C@@H]4[C@@H]([C@@](C)(O)CCC=C(CO)CO)CC[C@@]4(C)[C@]3(C)CC[C@@H]12`, the Drug metabolism result is “metabolite_detected” in the series with Liver [1]; “metabolite_not_detected” on Cytochrome P450 3A5; “metabolite_detected” in the series with Liver microsome [4]; “metabolite_detected” in the series on Liver microsome [5]; “metabolite_detected” in [6]; “metabolite_detected” in the series on Liver microsome [7]. The Drug metabolism result with Liver [8] and on Cytochrome P450 3A4 was “metabolite_detected” throughout. Further, the Retention_time in the series on Liver microsome [2] and in the series with Liver [3] was 12.2 min each time.
As to `CC1(C)O[C@H]1CC[C@](C)(O)[C@H]1CC[C@]2(C)[C@@H]1[C@H](O)C[C@@H]1[C@@]3(C)CC[C@H](O[C@@H]4O[C@H](CO)[C@@H](O)[C@H](O)[C@H]4O)C(C)(C)[C@@H]3CC[C@]12C`, the Drug metabolism result in the series on Liver [1] was “metabolite_detected”; at Cytochrome P450 3A5, “metabolite_not_detected”; in the series on Liver microsome [4], “metabolite_detected”; with Liver microsome [5], “metabolite_detected”; in series [6] it was “metabolite_detected”; in the series with Liver microsome [7], “metabolite_detected”. The Drug metabolism result with Liver [8] and at Cytochrome P450 3A4 was “metabolite_detected” throughout. For the same molecule, the Retention_time in the series with Liver microsome [2] and in the series with Liver [3] was 20 min throughout.
As for `C/C(=C\CC[C@](C)(O)[C@H]1CC[C@]2(C)[C@@H]1[C@H](O)C[C@@H]1[C@@]3(C)CC[C@H](O[C@@H]4O[C@H](CO)[C@@H](O)[C@H](O)[C@H]4O)C(C)(C)[C@@H]3CC[C@]12C)C(=O)O`, the Drug metabolism entry in the series with Liver [1] is listed as “metabolite_detected”; on Cytochrome P450 3A5, “metabolite_not_detected”; with Liver microsome [4], “metabolite_detected”; in the series on Liver microsome [5], “metabolite_not_detected”; in series [6] it was “metabolite_detected”; in the series on Liver microsome [7] it was “metabolite_detected”. Moreover, the Drug metabolism entry with Liver [8] was “metabolite_not_detected”; at Cytochrome P450 3A4, “metabolite_detected”. In addition, the Retention_time with Liver microsome [2] and with Liver [3] was 14 min throughout.
